Measured values taken from ChEMBL document CHEMBL1128396, “Synthesis and biological evaluation of a series of new parenteral optically active 3-[[(N-alkylpyridinium-4'-yl)thio]methyl]-2-oxaisocephems” (1995).
Converted amounts (≈) assume the structure as drawn.

What was measured:
Type in all cases: functional
[1] = tested on: Escherichia coli; assay: Antibacterial activity was determined against Escherichia coli NIHJ JC-2 (Gram-negative)
In short: (§1)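 2-fold agar dilution on Müller-Hinton agar. Overnight broth cultures were diluted to about 10^6 CFU/mL, and 10^4 CFU/spot was applied to plates with graded drug concentrations. Plates were incubated 18 h at 37 °C.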

[2] = tested on: Enterococcus faecalis; assay: Antibacterial activity was determined against Enterococcus faecalis ATCC 21212 (Gram-positive); in short: as §1
[3] = tested on: Klebsiella pneumoniae; assay: Antibacterial activity was determined against Klebsiella pneumoniae NCTC 9632 (Gram-negative); in short: as §1
[4] = tested on: Pseudomonas aeruginosa; assay: Antibacterial activity was determined against Pseudomonas aeruginosa ATCC 10145 (Gram-negative); in short: as §1
[5] = tested on: Staphylococcus aureus; assay: Antibacterial activity was determined against Methicillin-resistant Staphylococcus aureus (MRSA) 5038 (Gram-positive)
[6] = tested on: Staphylococcus aureus; assay: Antibacterial activity was determined against Staphylococcus aureus FDA 209P (Gram-positive); in short: as §1
[7] = tested on: Serratia marcescens; assay: Antibacterial activity was determined against Serratia marcescens ATCC 12648 (Gram-negative); in short: as §1
[8] = tested on: Staphylococcus epidermidis; assay: Antibacterial activity was determined against Staphylococcus epidermidis ATCC 12228 (Gram-positive); in short: as §1
[9] = tested on: Mus musculus; assay: Antibacterial activity was determined against MRSA 5038 at a challenge dose of 1.00*10e7 (cells/mouse) administered subcutaneously; conditions: sc
In short: (§2)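 Cultures were grown overnight at 37 °C in tryptic soy broth (S. aureus, MRSA, E. faecalis) or Müller-Hinton broth (E. coli, S. pneumoniae). Graded doses were given subcutaneously 1 h post-infection. ED50 was calculated by probit from day-7 survival, with 95% confidence limits.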

[10] = tested on: Mus musculus; assay: Antibacterial activity was determined against Staphylococcus aureus Smith at a challenge dose of 1.32*10e7 (cells/mouse) administered subcutaneously; conditions: sc; in short: as §2
[11] = tested on: Enterococcus faecalis; assay: In vitro antibacterial activity against clinical isolates Enterococcus faecalis was determined; in short: as §1
[12] = tested on: Mus musculus; assay: Antibacterial activity was determined against MRSA 5120 at a challenge dose of 7.6*10e7 (cells/mouse) administered subcutaneously; conditions: sc; in short: as §2
[13] = tested on: Mus musculus; assay: Antibacterial activity was determined against Streptococcus pneumoniae C 0096 at a challenge dose of 1.60*10e2 (cells/mouse) administered subcutaneously; conditions: sc; in short: as §2
[14] = tested on: Mus musculus; assay: Antibacterial activity was determined against Escherichia coli 29 at a challenge dose of 1.35*10e6 (cells/mouse) administered subcutaneously; conditions: sc; in short: as §2
[15] = tested on: Mus musculus; assay: Antibacterial activity was determined against Enterococcus faecalis C 0063 at a challenge dose of 7.00*10e7 (cells/mouse) administered subcutaneously; conditions: sc; in short: as §2
[16] = tested on: Staphylococcus aureus; assay: In vitro antibacterial activity against clinical isolates methicillin-resistant Staphylococcus aureus was determined
In short: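 2-fold agar dilution on Müller-Hinton agar. Overnight broth cultures were diluted to about 10^6 CFU/mL, and 10^4 CFU/spot was applied to plates with graded drug concentrations.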

[17] = tested on: Staphylococcus aureus; assay: […] was determined against MRSA 5120
[18] = tested on: Streptococcus pneumoniae; assay: In vitro antibacterial activity against clinical isolates Ampicillin-insensitive Streptococcus pneumoniae was determined; in short: as §1

Row | SMILES | MIC [1] [µg/mL] | MIC [2] [µg/mL] | MIC [3] [µg/mL] | MIC [4] [µg/mL] | MIC [5] [µg/mL] | MIC [6] [µg/mL] | MIC [7] [µg/mL] | MIC [8] [µg/mL] | further results
1 | CC(C)=CC[n+]1ccc(SCC2=C(C(=O)O)N3C(=O)[C@@H](NC(=O)/C(=N\OC4CCCC4)c4csc(N)n4)[C@H]3CO2)cc1.O=S(=O)([O-])O | 0.78 | 1.56 | 0.78 | 12.5 | 12.5 | 0.2 | 1.56 | 0.2 | 
2 | Nc1nc(/C(=N/OC2CCCC2)C(=O)N[C@@H]2C(=O)N3C(C(=O)O)=C(CSc4cc[n+](CC(=O)c5ccccc5)cc4)OC[C@H]23)cs1.O=S(=O)([O-])O | 1.56 | 1.56 | 1.56 | 25 | 12.5 | 0.2 | 3.13 | 0.39 | 
3 | Nc1nc(/C(=N/OC2CCCC2)C(=O)N[C@@H]2C(=O)N3C(C(=O)O)=C(CSc4cc[n+](CC(=O)N5CCOCC5)cc4)OC[C@H]23)cs1.O=S(=O)([O-])O | 0.78 | 1.56 | 0.78 | 6.25 | 12.5 | 0.2 | 1.56 | 0.2 | 
4 | C#CC[n+]1ccc(SCC2=C(C(=O)O)N3C(=O)[C@@H](NC(=O)/C(=N\OC4CCCC4)c4csc(N)n4)[C@H]3CO2)cc1.O=S(=O)([O-])O | 0.39 | 1.56 | 0.39 | 6.25 | 6.25 | 0.2 | 1.56 | 0.1 | 
5 | N#CC[n+]1ccc(SCC2=C(C(=O)O)N3C(=O)[C@@H](NC(=O)/C(=N\OC4CCCC4)c4csc(N)n4)[C@H]3CO2)cc1.O=S(=O)([O-])O | 0.39 | 1.56 | 0.39 | 6.25 | 12.5 | 0.2 | 1.56 | 0.2 | 
6 | CC(=O)C[n+]1ccc(SCC2=C(C(=O)O)N3C(=O)[C@@H](NC(=O)/C(=N\OC4CCCC4)c4csc(N)n4)[C@H]3CO2)cc1.O=S(=O)([O-])O | 0.39 | 0.78 | 0.39 | 6.25 | 6.25 | 0.2 | 0.78 | 0.2 | ED50 [9]: 2.76 mg/kg; ED50 [10]: 0.18 mg/kg
7 | CNC(=O)C[n+]1ccc(SCC2=C(C(=O)O)N3C(=O)[C@@H](NC(=O)/C(=N\OC4CCCC4)c4csc(N)n4)[C@H]3CO2)cc1.O=S(=O)([O-])O | 0.78 | 1.56 | 0.39 | 12.5 | 6.25 | 0.2 | 1.56 | 0.2 | ED50 [9]: 2.27 mg/kg; ED50 [10]: 0.18 mg/kg
8 | CC(C)(C)C(=O)C[n+]1ccc(SCC2=C(C(=O)O)N3C(=O)[C@@H](NC(=O)/C(=N\OC4CCCC4)c4csc(N)n4)[C@H]3CO2)cc1.O=S(=O)([O-])O | 1.56 | 1.56 | 1.56 | 25 | 6.25 | 0.2 | 3.13 | 0.39 | 
9 | NC(=O)C[n+]1ccc(SCC2=C(C(=O)O)N3C(=O)[C@@H](NC(=O)/C(=N\OC4CCCC4)c4csc(N)n4)[C@H]3CO2)cc1.O=S(=O)([O-])O | 0.2 | 1.56 | 0.2 | 3.13 | 6.25 | 0.1 | 1.56 | 0.05 | 
10 | CN(C)C(=O)C[n+]1ccc(SCC2=C(C(=O)O)N3C(=O)[C@@H](NC(=O)/C(=N\OC4CCCC4)c4csc(N)n4)[C@H]3CO2)cc1.O=S(=O)([O-])O | 0.78 | 1.56 | 0.78 | 12.5 | 12.5 | 0.2 | 1.56 | 0.39 | 
11 | C=CC[n+]1ccc(SCC2=C(C(=O)O)N3C(=O)[C@@H](NC(=O)/C(=N\OC4CCCC4)c4csc(N)n4)[C@H]3CO2)cc1.O=S(=O)([O-])O | 0.39 | 0.78 | 0.39 | 6.25 | 6.25 | 0.1 | 1.56 | 0.05 | 
12 | Nc1nc(/C(=N/OC2CCCC2)C(=O)N[C@@H]2C(=O)N3C(C(=O)O)=C(CSc4cc[n+](CC(=O)N5CCC(O)CC5)cc4)OC[C@H]23)cs1.O=S(=O)([O-])O | 1.56 | 3.13 | 0.78 | 12.5 | 25 | 0.2 | 3.13 | 0.39 | 
13 | CCC(=O)C[n+]1ccc(SCC2=C(C(=O)O)N3C(=O)[C@@H](NC(=O)/C(=N\OC4CCCC4)c4csc(N)n4)[C@H]3CO2)cc1.O=S(=O)([O-])O | 0.39 | 1.56 | 0.39 | 6.25 | 6.25 | 0.2 | 1.56 | 0.2 | MIC50 [11]: 3.13 µg/mL; MIC80 [11]: 3.13 µg/mL; MIC90 [11]: 6.25 µg/mL; ED50 [12]: 1 mg/kg; ED50 [10]: 0.22 mg/kg; ED50 [13]: 0.56 mg/kg; ED50 [14]: 0.15 mg/kg; ED50 [15]: 5.23 mg/kg; MIC50 [16]: 6.25 µg/mL; MIC80 [16]: 6.25 µg/mL; MIC90 [16]: 6.25 µg/mL; MIC [17]: 6.25 µg/mL; MIC50 [18]: 0.025 µg/mL; MIC80 [18]: 0.05 µg/mL; MIC90 [18]: 0.05 µg/mL
14 | CC(C)(C)NC(=O)C[n+]1ccc(SCC2=C(C(=O)O)N3C(=O)[C@@H](NC(=O)/C(=N\OC4CCCC4)c4csc(N)n4)[C@H]3CO2)cc1.O=S(=O)([O-])O | 1.56 | 1.56 | 1.56 | 25 | 12.5 | 0.2 | 3.13 | 0.39 | 
15 | CC1(C)S[C@@H]2[C@H](NC(=O)[C@H](N)c3ccccc3)C(=O)N2[C@H]1C(=O)O [AMPICILLIN] |  |  |  |  |  |  |  |  | ED50 [13]: 8.23 mg/kg; MIC50 [18]: 3.13 µg/mL (≈ 8.96 µM); MIC80 [18]: 3.13 µg/mL (≈ 8.96 µM); MIC90 [18]: 3.13 µg/mL (≈ 8.96 µM)
16 | CO[C@@]1(NC(=O)CSC(F)F)C(=O)N2C(C(=O)O)=C(CSc3nnnn3CCO)CO[C@@H]21 [FLOMOXEF] | 0.1 (≈ 0.201 µM) | 100 (≈ 201 µM) | 0.1 (≈ 0.201 µM) | > 100 | 50 (≈ 101 µM) | 0.39 (≈ 0.786 µM) | 0.78 (≈ 1.57 µM) | 0.39 (≈ 0.786 µM) | MIC50 [11]: > 100 µg/mL; MIC80 [11]: > 100 µg/mL; MIC90 [11]: > 100 µg/mL; ED50 [12]: 8.52 mg/kg; ED50 [13]: 18.6 mg/kg; ED50 [14]: 0.43 mg/kg; ED50 [15]: > 200 mg/kg; MIC50 [16]: 25 µg/mL (≈ 50.4 µM); MIC80 [16]: 100 µg/mL (≈ 201 µM); MIC90 [16]: 100 µg/mL (≈ 201 µM); MIC [17]: 25 µg/mL (≈ 50.4 µM); MIC50 [18]: 3.13 µg/mL (≈ 6.3 µM); MIC80 [18]: 6.25 µg/mL (≈ 12.6 µM); MIC90 [18]: 6.25 µg/mL (≈ 12.6 µM)
